Test results as given in ChEMBL document CHEMBL4715933, “Identification of Potent Reverse Indazole Inhibitors for HPK1” (ACS Med Chem Lett, 2021).

How the values were obtained:
[1] = biological target: T1, Mitogen-activated protein kinase kinase kinase kinase 1 (Homo sapiens, UniProt Q92918); experiment: Displacement of Tracer 222 from N-terminal GST-tagged human recombinant HPK1 (1 to 346 residues ) expressed in baculovirus-infected Sf9 cells incubated for 1 hr by HTRF lanthascreen binding assay
Outline: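 Binding (tracer-displacement) format run with tracer at a concentration approximately equal to its Kd; IC50 derived from displacement.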
Target sequence in this assay (Q92918 whole entry, the tested form may be a part): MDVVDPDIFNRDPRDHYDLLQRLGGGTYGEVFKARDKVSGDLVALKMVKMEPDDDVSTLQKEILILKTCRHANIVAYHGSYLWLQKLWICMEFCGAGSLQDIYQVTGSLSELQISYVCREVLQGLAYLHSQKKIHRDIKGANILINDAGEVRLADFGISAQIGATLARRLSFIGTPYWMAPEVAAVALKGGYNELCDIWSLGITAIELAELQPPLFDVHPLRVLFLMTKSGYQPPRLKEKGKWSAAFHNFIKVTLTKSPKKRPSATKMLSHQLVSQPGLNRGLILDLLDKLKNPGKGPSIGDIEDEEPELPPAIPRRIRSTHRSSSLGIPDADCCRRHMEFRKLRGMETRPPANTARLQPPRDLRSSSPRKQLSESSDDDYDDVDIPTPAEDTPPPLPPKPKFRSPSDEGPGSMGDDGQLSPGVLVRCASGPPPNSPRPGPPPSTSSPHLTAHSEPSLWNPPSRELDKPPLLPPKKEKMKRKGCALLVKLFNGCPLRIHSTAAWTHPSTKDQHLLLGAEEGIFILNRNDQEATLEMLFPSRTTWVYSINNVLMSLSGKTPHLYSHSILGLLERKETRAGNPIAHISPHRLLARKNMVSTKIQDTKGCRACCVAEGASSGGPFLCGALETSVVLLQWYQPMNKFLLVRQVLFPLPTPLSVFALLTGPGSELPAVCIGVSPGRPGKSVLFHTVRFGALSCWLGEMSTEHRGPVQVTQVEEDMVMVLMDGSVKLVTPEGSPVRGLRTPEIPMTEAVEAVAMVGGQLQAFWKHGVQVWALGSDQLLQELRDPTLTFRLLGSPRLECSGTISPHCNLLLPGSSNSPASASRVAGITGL

[2] = species: Homo sapiens; experiment: Selectivity ratio of IC50 for JAK1 (unknown origin) by ATP competitive binding assay to IC50 for N-terminal GST-tagged human recombinant HPK1 (1 to 346 residues ) expressed in baculovirus-infected Sf9 cells by HTRF lanthascreen binding assay
Outline: (§1)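 Ratio of off-target kinase IC50 (JAK1, JAK2 or CDK2) to HPK1 IC50. The off-target kinase assays were run at ATP approximately equal to Km(ATP). HPK1 IC50 came from the tracer-displacement assay with tracer at approximately Kd(tracer).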

[3] = species: Homo sapiens; experiment: Selectivity ratio of IC50 for JAK2 (unknown origin) by ATP competitive binding assay to IC50 for N-terminal GST-tagged human recombinant HPK1 (1 to 346 residues ) expressed in baculovirus-infected Sf9 cells by HTRF lanthascreen binding assay; outline: as §1
[4] = Apparent permeability of compound in dog MDCKII cells; type: ADME, cell-based, Canis lupus familiaris, MDCK-II; conditions: MDCK
[5] = species: Homo sapiens; experiment: Selectivity ratio of IC50 for CDK2 (unknown origin) by ATP competitive binding assay to IC50 for N-terminal GST-tagged human recombinant HPK1 (1 to 346 residues ) expressed in baculovirus-infected Sf9 cells by HTRF lanthascreen binding assay; outline: as §1
[6] = Volume of distribution in Wistar Han rat at 0.1 mg/kg, iv; type: ADME, organism-based; conditions: in vivo
Outline: (§2)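 Male Wistar Han rats dosed intravenously at 0.1 mg/kg, given as a solution in DMSO/PEG400/H2O. Plasma PK parameters derived: total plasma clearance, volume of distribution, mean residence time and half-life. Unbound clearance accounts for plasma protein binding.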

[7] = Half life in Wistar Han rat at 0.1 mg/kg, iv; type: ADME, organism-based; conditions: in vivo; outline: as §2
[8] = biological target: T1, Mitogen-activated protein kinase kinase kinase kinase 1; experiment: Inhibition of HPK1 in human PBMC assessed as inhibition of SLP76 phosphorylation by ELISA
Outline: (§3)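 Target-engagement assay in human peripheral blood mononuclear cells with ELISA readout of SLP76 phosphorylation. Total-cell IC50 reported. Unbound IC50 obtained by correcting for compound binding to the 10% FBS present in the assay medium.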
Target sequence in this assay (Q92918 whole entry, the tested form may be a part): as above

[9] = Unbound clearance in Wistar Han rat at 0.1 mg/kg, iv; type: ADME, organism-based; conditions: in vivo; outline: as §2
[10] = Total Plasma clearance in Wistar Han rat at 0.1 mg/kg, iv; type: ADME, organism-based; outline: as §2
[11] = biological target: T1, Mitogen-activated protein kinase kinase kinase kinase 1; experiment: Inhibition of HPK1 in human PBMC assessed as unbound concentration required for inhibition of SLP76 phosphorylation by ELISA corrected to binding to 10% FBS; outline: as §3
Target sequence in this assay (Q92918 whole entry, looked up, the tested form may be a part): as the sequence (Q92918 whole entry, the tested form may be a part) above

[12] = Mean residence time in Wistar Han rat at 0.1 mg/kg, iv; type: ADME, organism-based; conditions: in vivo; outline: as §2

## Cc1cccc(F)c1-c1ccc2cnn(-c3ccc(N4CCN(C)CC4)cc3)c2c1
[1]
  IC50: 1470 nM

## Cc1cccc(F)c1-c1cc2c(cn1)cnn2-c1cnn(C)c1
[1]
  IC50: 1090 nM

## COc1cccc(F)c1-c1cc2c(cn1)cnn2-c1cccc(N2CCN(C)CC2)c1
[1]
  IC50: 408 nM
[2]
  Ratio IC50: 25
[3]
  Ratio IC50: 25

## COc1cccc(F)c1-c1cc2c(cn1)cnn2-c1cccc(N2CCN(C)CC2)n1
[4]
  Papp: 28 ×10⁻⁶ cm/s
[1]
  IC50: 2.6 nM
[5]
  Ratio IC50: 44
[6]
  Vd: 1.1 L/kg
[7]
  half-life: 2.3 h
[2]
  Ratio IC50: 751
[8]
  IC50: 8000 nM
[3]
  Ratio IC50: 135
[9]
  CL free: 2171 mL/min/kg
[10]
  clearance: 9.4 mL/min/kg
[11]
  fIC50: 0.6 µM

## CNC1CCc2c1ccc(F)c2-c1cc2c(cn1)cnn2-c1ccc(N2CCN(C)CC2)cc1 (racemic)
[1]
  IC50: 193 nM
[5]
  Ratio IC50: 52
[2]
  Ratio IC50: 52
[3]
  Ratio IC50: 52

## COc1cccc(-n2ncc3cnc(-c4c(F)cccc4OC)cc32)n1
[1]
  IC50: 103 nM
[5]
  Ratio IC50: 5
[2]
  Ratio IC50: 97
[3]
  Ratio IC50: 21

## CCOc1cccc(F)c1-c1cc2c(cn1)cnn2-c1ccc(N2CCN(C)CC2)cc1
[1]
  IC50: 557 nM
[5]
  Ratio IC50: 18
[2]
  Ratio IC50: 18
[3]
  Ratio IC50: 18

## COc1cccc(F)c1-c1cc2c(cn1)cnn2-c1ccnc(N2CCN(C)CC2)c1
[1]
  IC50: 60 nM
[5]
  Ratio IC50: 167
[2]
  Ratio IC50: 167
[3]
  Ratio IC50: 61

## COc1cccc(F)c1-c1cc2c(cn1)cnn2-c1cccc(N2CCCC2)n1
[1]
  IC50: 109 nM

## CN1CCN(c2cc(-c3n[nH]c4ccc(-c5cnn6c5CCC6)cc34)ccn2)CC1
[1]
  IC50: 9.1 nM
[12]
  MRT: 1 h
[6]
  Vd: 7.1 L/kg
[2]
  Ratio IC50: 205
[3]
  Ratio IC50: 1110
[10]
  clearance: 117 mL/min/kg

## COc1cccc(F)c1-c1cc2c(cn1)cnn2-c1cccc(N2CCNCC2)n1
[1]
  IC50: 3.8 nM
[5]
  Ratio IC50: 29
[2]
  Ratio IC50: 446
[3]
  Ratio IC50: 204

## COc1cccc(F)c1-c1cc2c(cn1)cnn2-c1cccc(N2CC[C@H](N(C)C)C2)n1
[4]
  Papp: 30 ×10⁻⁶ cm/s
[1]
  IC50: 1.2 nM
[5]
  Ratio IC50: 281
[6]
  Vd: 0.3 L/kg
[7]
  half-life: 1.2 h
[2]
  Ratio IC50: 3070
[8]
  IC50: > 10000 nM
[3]
  Ratio IC50: 393
[10]
  clearance: 4.8 mL/min/kg

## Cc1ccccc1-c1cc2c(cn1)cnn2-c1ccc(N2CCN(C)CC2)cc1
[1]
  IC50: 410 nM
[2]
  Ratio IC50: 24
[3]
  Ratio IC50: 24

## COc1cccc(F)c1-c1cc2c(cn1)cnn2-c1cccc(N2CCOCC2)n1
[1]
  IC50: 34 nM
[5]
  Ratio IC50: 12
[2]
  Ratio IC50: 92
[3]
  Ratio IC50: 18

## CNC(=O)N1CCN(c2cccc(-n3ncc4cnc(-c5c(F)cccc5OC)cc43)n2)CC1
[1]
  IC50: 11 nM
[5]
  Ratio IC50: 30
[2]
  Ratio IC50: 311
[3]
  Ratio IC50: 32

## Cc1cccc(F)c1-c1cc2c(cn1)cnn2-c1ccc(N2CCN(C)CC2)cc1
[1]
  IC50: 121 nM
[5]
  Ratio IC50: 83
[2]
  Ratio IC50: 83
[3]
  Ratio IC50: 83

## C[C@@H]1CN(c2cc(-n3ncc4ccc(-c5cnn6c5OCCC6)cc43)ccn2)C[C@H](C)N1C
[1]
  IC50: 1460 nM
[12]
  MRT: 2.6 h
[6]
  Vd: 1.4 L/kg
[2]
  Ratio IC50: 7
[3]
  Ratio IC50: 7
[10]
  clearance: 8.7 mL/min/kg

## COc1cccc(F)c1-c1cc2c(cnn2-c2cccc(N3CCN(C)CC3)n2)cc1C#N
[4]
  Papp: < 14 ×10⁻⁶ cm/s
[1]
  IC50: 2 nM
[5]
  Ratio IC50: 115
[6]
  Vd: 2.3 L/kg
[7]
  half-life: 3.1 h
[2]
  Ratio IC50: 1320
[8]
  IC50: > 10000 nM
[3]
  Ratio IC50: 130
[9]
  CL free: 19913 mL/min/kg
[10]
  clearance: 12 mL/min/kg

## COc1ccncc1-c1cc2c(cn1)cnn2-c1ccc(N2CCN(C)CC2)cc1
[1]
  IC50: 120 nM
[5]
  Ratio IC50: 4
[2]
  Ratio IC50: 83
[3]
  Ratio IC50: 83
